Active and inactive are the calls of the source. The rule behind the calls is not given here.
Experiments:
MG-63 [1] = experiment: Induction of apoptosis in human MG63 cells assessed as formation of apoptotic bodies after 48 hrs by Hoechst 33258 staining-based fluorescence microscopic analysis; format: functional, cell-based
Method in brief: (§1)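 Dissociated sarcospheres seeded on glass coverslips in complete IMDM and exposed to 0.5, 1 and 2 μM for 48 h; untreated cells as negative control. Fixed in methanol/acetic acid (3:1), then stained with 2.25 μg/mL Hoechst 33258 for 10 min at rt in the dark. Apoptotic-body nuclei counted over at least five fields (20× objective) and reported as percentage of cells.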

MG-63 [2] = experiment: Cytotoxicity against human MG63 cells assessed as cell viability after 72 hrs by MTT assay; format: functional, cell-based
Method in brief: (§2)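 Sarcosphere-derived CSC cultures exposed 72 h to concentrations from 100 μM down to 0.1 μM. Viability compared with DMSO-only treated cells. IC50 calculated by linear regression.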

Histone deacetylase 5 = Histone deacetylase 5 (Homo sapiens, UniProt Q9UQL6); experiment: Inhibition of recombinant HDAC5 (unknown origin) by homogeneous fluorescence release assay
Sequence of Histone deacetylase 5 (Q9UQL6 whole entry, canonical isoform): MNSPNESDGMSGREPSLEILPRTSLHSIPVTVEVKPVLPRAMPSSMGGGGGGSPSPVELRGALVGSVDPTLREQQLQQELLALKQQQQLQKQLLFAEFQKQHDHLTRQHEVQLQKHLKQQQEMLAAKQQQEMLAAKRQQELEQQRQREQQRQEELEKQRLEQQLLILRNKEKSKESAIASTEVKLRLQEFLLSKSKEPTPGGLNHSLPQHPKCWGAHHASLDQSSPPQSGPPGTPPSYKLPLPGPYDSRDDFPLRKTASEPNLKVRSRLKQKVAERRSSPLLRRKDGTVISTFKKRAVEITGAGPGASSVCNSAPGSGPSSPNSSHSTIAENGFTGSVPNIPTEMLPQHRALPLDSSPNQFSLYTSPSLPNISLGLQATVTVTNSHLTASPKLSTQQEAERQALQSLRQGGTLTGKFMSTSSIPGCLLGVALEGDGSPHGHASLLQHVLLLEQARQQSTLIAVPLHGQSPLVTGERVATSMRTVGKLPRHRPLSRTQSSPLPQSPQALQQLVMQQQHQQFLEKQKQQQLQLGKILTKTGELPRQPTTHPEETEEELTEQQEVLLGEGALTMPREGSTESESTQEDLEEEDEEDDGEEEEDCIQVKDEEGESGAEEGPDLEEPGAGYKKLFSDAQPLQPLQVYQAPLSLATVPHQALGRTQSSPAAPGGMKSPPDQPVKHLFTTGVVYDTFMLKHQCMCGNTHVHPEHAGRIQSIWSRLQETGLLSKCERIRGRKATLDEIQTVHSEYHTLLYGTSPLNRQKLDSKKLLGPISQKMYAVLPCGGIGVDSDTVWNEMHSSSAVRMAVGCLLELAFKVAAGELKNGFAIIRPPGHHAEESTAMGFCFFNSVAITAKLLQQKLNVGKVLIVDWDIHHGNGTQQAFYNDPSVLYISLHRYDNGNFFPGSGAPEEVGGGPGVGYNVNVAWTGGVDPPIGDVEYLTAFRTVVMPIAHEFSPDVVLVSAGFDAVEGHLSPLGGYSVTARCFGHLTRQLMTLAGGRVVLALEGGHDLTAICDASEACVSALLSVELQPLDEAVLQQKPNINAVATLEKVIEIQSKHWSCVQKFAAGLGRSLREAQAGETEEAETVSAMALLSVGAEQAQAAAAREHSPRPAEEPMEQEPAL
Method in brief: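 Recombinant HDAC isoform panel (HDAC1−11), tested in 10-dose IC50 mode with 3-fold serial dilution starting from 50 μM solutions.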

A673 = experiment: Antiproliferative activity against human A673 cells after 24 to 72 hrs by […] dye exclusion assay; format: functional, cell-based
Method in brief: (§3)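 Sarcosphere-derived CSCs, dissociated to single cells, plated at 50000/well in complete IMDM for adhesion. After 24 h, exposed to 0.5, 1 and 2 μM. Viable cells counted by dye exclusion at 24, 48 and 72 h. Growth inhibition is expressed relative to DMSO-treated controls. Three experiments in duplicate.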

MG-63 [3] = experiment: Induction of human MG63 cell differentiation assessed as increase in bone nodule formation after 14 days by Alizarin Red S staining-based spectrophotometric analysis; format: functional
Method in brief: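 Cells from dissociated MG-63 sarcospheres were grown in α-MEM with 10% FBS until 70% confluent. They were then switched to mineralization medium (10 mM β-glycerophosphate, 10−8 M dexamethasone, […] ascorbic acid 2-phosphate) and exposed continuously to 0.025–0.5 μM compound for 14 days. After fixation, Alizarin Red S staining (pH 4.2) was eluted with 10% cetylpyridinium chloride and read at 570 nm. Values are OD relative to medium-alone control, in triplicate.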

SK-ES1 = experiment: Cytotoxicity against human SK-ES-1 cells assessed as cell viability after 72 hrs by MTT assay; format: functional, cell-based; method in brief: as §2
A204 [4] = experiment: Cytotoxicity against human A204 cells assessed as cell viability after 72 hrs by MTT assay; format: functional, cell-based; method in brief: as §2
RD = experiment: Cytotoxicity against human RD cells assessed as cell viability after 72 hrs by MTT assay; format: functional, cell-based; method in brief: as §2
Histone deacetylase 7 = target: T1, Histone deacetylase 7 (Homo sapiens, UniProt Q8WUI4); experiment: Inhibition of recombinant HDAC7 (unknown origin) by homogeneous fluorescence release assay
T1 sequence (Q8WUI4 whole entry): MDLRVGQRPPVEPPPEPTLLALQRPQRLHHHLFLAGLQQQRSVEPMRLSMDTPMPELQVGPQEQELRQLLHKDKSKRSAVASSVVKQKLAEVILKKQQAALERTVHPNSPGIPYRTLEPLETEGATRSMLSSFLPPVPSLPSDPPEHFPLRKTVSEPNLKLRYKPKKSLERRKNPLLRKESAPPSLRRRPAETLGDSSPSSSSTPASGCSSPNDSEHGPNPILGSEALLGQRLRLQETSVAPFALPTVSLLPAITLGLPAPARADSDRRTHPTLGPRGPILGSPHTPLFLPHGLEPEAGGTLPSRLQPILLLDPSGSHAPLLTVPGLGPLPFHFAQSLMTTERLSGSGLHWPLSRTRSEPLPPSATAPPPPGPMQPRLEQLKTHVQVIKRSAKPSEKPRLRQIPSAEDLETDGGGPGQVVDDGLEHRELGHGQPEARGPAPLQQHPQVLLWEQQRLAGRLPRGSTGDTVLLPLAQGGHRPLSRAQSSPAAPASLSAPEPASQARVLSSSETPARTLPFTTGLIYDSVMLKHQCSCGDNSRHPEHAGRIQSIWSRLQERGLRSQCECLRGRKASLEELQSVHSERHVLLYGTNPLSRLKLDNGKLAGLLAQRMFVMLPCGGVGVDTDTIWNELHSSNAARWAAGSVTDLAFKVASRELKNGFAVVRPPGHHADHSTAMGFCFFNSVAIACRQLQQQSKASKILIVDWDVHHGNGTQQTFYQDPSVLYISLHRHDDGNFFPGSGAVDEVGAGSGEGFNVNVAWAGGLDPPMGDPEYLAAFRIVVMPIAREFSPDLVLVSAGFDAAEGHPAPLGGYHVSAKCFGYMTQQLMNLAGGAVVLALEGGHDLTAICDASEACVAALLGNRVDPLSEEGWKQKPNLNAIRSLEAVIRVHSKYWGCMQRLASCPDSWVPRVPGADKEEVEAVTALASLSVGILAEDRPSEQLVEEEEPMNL
Method in brief: (§4)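 Isoform enzyme assay run in 10-dose IC50 mode. Compounds were serially diluted 3-fold starting from 50 μM solutions.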

A204 [5] = experiment: Antiproliferative activity against human A204 cells after 24 to 72 hrs by […] dye exclusion assay; format: functional, cell-based; method in brief: as §3
A204 [6] = experiment: Induction of apoptosis in human A204 cells at 1 to 2 uM after 48 hrs by Hoechst 33258 staining-based fluorescence microscopic analysis; format: functional, cell-based; method in brief: as §1
HOS = experiment: Cytotoxicity against HOS cells assessed as cell viability after 72 hrs by MTT assay; format: functional, cell-based; settings: Homo sapiens; method in brief: as §2
Histone deacetylase 9 = Histone deacetylase 9 (Homo sapiens, UniProt Q9UKV0); experiment: Inhibition of recombinant HDAC9 (unknown origin) by homogeneous fluorescence release assay; method in brief: as §4
Sequence of Histone deacetylase 9 (Q9UKV0 whole entry): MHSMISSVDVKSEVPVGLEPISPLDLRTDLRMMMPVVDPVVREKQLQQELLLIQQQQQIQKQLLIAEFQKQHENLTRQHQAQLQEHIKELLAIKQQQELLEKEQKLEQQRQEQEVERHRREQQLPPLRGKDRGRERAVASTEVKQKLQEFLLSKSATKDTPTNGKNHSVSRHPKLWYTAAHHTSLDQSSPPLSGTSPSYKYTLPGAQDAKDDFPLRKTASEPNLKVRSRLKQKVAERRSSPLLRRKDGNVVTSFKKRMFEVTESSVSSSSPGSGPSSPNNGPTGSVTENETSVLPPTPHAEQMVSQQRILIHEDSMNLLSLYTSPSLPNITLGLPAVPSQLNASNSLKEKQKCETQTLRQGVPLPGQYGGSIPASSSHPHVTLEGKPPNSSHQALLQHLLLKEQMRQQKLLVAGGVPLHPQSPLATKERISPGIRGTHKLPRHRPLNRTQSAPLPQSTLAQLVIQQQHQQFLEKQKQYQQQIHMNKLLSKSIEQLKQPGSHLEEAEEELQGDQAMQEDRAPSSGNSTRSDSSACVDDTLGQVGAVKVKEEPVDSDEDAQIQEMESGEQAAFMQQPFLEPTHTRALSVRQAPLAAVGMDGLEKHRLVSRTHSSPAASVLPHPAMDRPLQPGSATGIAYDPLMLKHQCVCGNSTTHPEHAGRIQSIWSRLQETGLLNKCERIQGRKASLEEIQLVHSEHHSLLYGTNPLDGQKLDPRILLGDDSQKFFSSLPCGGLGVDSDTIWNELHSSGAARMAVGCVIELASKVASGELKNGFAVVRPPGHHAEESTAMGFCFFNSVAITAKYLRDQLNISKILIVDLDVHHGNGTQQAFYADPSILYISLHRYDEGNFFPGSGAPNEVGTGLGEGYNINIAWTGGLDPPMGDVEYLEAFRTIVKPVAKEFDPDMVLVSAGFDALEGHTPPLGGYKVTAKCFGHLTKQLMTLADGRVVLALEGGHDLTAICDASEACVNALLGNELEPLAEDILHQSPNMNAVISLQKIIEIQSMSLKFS

[7] = target: T2, Polyamine deacetylase HDAC10 (Homo sapiens, UniProt Q969S8); experiment: Inhibition of recombinant HDAC10 (unknown origin) by homogeneous fluorescence release assay
T2 sequence (Q969S8 whole entry): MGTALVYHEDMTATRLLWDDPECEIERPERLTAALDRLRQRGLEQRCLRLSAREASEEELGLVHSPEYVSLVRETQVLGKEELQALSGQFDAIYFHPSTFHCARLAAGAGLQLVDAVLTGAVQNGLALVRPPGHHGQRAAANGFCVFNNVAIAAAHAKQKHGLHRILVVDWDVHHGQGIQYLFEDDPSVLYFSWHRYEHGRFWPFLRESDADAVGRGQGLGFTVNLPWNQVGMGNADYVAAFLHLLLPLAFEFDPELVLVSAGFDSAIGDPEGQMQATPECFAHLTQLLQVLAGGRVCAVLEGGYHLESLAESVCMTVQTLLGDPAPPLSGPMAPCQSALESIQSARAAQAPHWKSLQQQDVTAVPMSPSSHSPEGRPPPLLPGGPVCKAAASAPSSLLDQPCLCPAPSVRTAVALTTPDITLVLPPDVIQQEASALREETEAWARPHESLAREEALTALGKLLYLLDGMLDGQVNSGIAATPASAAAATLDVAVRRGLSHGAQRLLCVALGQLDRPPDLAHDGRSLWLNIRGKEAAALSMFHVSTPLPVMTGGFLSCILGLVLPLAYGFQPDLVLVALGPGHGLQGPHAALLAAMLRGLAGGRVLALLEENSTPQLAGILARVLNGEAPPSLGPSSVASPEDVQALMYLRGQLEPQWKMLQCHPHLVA

Row | SMILES | Activity (MG-63 [1]) | Activity (MG-63 [2]) | IC50 (Histone deacetylase 5) [µM] | Activity (A673) | Activity (MG-63 [3]) | Activity (SK-ES1) | Activity (A204 [4]) | Activity (RD) | IC50 (Histone deacetylase 7) [µM] | Activity (A204 [5]) | Activity (A204 [6]) | Activity (HOS) | IC50 (Histone deacetylase 9) [µM] | IC50 [7] [µM]
1 | O=C(CCCCSc1nc(-c2ccc(-c3ccccc3)cc2)cc(=O)[nH]1)NO | Dose-dependent effect | Dose-dependent effect | > 50 | Dose-dependent effect | Dose-dependent effect | Dose-dependent effect | Dose-dependent effect | Dose-dependent effect | > 50 | Dose-dependent effect | Active | Dose-dependent effect | > 50 | –
2 | O=C(/C=C/c1ccc(NC(=O)C(Cc2ccccc2)c2ccccc2)cn1)NO (stereo unspecified) | Dose-dependent effect | Dose-dependent effect | 9.37 | Dose-dependent effect | – | Dose-dependent effect | Dose-dependent effect | Dose-dependent effect | 8.77 | Dose-dependent effect | inactive | Dose-dependent effect | 10.6 | 1.8
